In ChEMBL document CHEMBL4024771, “Optimization of Orally Bioavailable Enhancer of Zeste Homolog 2 (EZH2) Inhibitors Using Ligand and Property-Based Design Strategies: Identification of Development Candidate …” (J Med Chem, 2018):
In brackets after ≈: the same amount, converted by molar mass. Activity calls are given as the source filed them. No cut-off for these calls is given here.

Tests used:
[1] = biological target: Voltage-gated inwardly rectifying potassium channel KCNH2 (Homo sapiens, UniProt Q12809); assay: Inhibition of human ERG
Sequence of Voltage-gated inwardly rectifying potassium channel KCNH2 (Q12809 whole entry): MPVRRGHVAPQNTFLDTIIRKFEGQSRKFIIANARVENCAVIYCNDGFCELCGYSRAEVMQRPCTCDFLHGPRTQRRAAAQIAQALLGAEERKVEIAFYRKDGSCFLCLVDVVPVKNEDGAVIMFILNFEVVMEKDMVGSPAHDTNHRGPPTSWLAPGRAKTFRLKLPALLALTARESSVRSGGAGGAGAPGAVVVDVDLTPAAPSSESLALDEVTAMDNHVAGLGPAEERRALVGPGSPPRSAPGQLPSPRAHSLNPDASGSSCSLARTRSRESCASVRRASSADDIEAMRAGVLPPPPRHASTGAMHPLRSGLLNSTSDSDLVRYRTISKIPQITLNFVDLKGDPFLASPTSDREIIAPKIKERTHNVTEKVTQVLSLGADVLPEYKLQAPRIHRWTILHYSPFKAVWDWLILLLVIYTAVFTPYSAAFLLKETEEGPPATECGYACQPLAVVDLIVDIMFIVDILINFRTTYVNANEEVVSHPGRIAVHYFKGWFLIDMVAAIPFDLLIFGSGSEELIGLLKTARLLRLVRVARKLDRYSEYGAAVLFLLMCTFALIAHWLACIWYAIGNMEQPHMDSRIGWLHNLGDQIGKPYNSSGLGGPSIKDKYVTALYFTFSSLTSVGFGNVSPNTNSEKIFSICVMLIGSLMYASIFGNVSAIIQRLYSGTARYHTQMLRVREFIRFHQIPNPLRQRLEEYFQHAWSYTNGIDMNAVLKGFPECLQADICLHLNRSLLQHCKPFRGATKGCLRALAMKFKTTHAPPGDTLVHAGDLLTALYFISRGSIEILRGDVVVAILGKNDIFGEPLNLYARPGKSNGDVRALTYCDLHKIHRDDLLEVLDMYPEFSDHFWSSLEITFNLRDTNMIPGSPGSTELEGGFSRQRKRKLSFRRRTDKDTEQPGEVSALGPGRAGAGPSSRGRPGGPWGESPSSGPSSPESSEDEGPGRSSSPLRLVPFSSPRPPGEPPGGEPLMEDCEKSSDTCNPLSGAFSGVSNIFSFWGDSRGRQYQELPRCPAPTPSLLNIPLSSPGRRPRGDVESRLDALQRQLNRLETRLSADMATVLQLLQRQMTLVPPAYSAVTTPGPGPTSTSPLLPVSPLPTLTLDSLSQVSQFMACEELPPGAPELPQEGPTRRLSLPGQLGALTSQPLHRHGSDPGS

[2] = Clearance in rat at 2 mg/kg, iv; type: ADME, organism-based; conditions: in vivo
[3] = system: Mus musculus; assay: Time at which free plasma concentration stays above antiproliferative KARPAS422 cells IC90 level in mouse xenografted with human KARPAS422 cells at 300 mg/kg, po bid
[4] = system: KARPAS-422; assay: Antitumor activity against human KARPAS422 cells harboring EZH2 Y641N mutant xenografted in mouse assessed as tumor regression at 100 mg/kg, sc qd measured 40 days post treatment termination on day 31
[5] = system: Mus musculus; assay: Time at which free plasma concentration stays below antiproliferative KARPAS422 cells IC90 level in mouse xenografted with human KARPAS422 cells at 100 mg/kg, po bid
[6] = system: KARPAS-422; assay: Antiproliferative activity against human KARPAS422 cells after 72 hrs by resazurin assay; type: functional, cell-based; conditions: Homo sapiens, KARPAS-422, 72 h
[7] = biological target: T1, Cytochrome P450 2C8 (Homo sapiens, UniProt P10632); assay: Inhibition of CYP2C8 (unknown origin); type: ADME
T1 sequence (P10632 whole entry): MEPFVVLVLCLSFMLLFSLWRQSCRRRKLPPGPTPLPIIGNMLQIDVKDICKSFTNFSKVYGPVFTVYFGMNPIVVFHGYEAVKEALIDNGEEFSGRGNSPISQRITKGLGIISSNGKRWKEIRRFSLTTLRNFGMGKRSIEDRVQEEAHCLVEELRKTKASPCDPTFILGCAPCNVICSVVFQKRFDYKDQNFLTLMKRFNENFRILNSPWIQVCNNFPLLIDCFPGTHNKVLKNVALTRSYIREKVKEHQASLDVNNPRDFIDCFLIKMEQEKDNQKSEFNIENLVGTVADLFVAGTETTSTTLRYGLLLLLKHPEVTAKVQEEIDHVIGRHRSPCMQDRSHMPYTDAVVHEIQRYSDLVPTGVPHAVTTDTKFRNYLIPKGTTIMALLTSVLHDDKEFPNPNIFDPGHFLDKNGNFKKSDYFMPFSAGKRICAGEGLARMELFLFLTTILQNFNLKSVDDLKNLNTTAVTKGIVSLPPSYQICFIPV

[8] = system: KARPAS-422; assay: Antitumor activity against human KARPAS422 cells harboring EZH2 Y641N mutant xenografted in mouse assessed as decrease in tumor growth at 100 mg/kg, po bid; type: functional, organism-based
[9] = system: Histone-lysine N-methyltransferase EZH2 (Homo sapiens), Q15910 [Y641N]
Sequence of Histone-lysine N-methyltransferase EZH2 (Homo sapiens), Q15910 [Y641N] (Q15910 whole entry Y641N): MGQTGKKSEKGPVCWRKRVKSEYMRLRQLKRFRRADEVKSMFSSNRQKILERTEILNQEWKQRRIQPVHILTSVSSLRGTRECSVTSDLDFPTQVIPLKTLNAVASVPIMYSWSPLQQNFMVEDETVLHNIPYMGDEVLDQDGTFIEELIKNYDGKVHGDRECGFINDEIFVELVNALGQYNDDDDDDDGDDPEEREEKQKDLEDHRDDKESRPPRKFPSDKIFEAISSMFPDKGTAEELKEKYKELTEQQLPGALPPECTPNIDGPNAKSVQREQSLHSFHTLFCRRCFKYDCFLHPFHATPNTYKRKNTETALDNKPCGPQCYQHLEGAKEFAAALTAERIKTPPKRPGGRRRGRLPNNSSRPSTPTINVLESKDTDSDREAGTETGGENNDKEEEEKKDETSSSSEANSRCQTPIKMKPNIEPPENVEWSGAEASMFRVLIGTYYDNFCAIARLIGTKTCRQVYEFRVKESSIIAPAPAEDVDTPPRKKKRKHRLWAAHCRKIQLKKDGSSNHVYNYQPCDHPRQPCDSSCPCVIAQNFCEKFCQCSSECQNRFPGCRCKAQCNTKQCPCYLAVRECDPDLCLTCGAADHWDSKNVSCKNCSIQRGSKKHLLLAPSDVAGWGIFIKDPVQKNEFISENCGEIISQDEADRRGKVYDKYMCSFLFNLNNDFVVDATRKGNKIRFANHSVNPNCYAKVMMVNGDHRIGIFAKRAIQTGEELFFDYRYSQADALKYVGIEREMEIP

[10] = system: Salmonella typhimurium; assay: Mutagenicity in Salmonella typhimurium by Ames assay; type: toxicity; conditions: salmonella enterica subsp. enterica serovar typhimurium
[11] = Kinetic solubility of the compound; type: physicochemical; conditions: read-out: Kinetic_solubility
[12] = Lipophilicity, log D of the compound at pH 7.4; conditions: buffer, pH 7.4, logD
[13] = Thermodynamic solubility in water at 25 degC using crystalline form; type: physicochemical; conditions: read-out: Therm_solubility
[14] = system: Mus musculus; assay: In vivo inhibition of EZH2 in mouse xenografted with human KARPAS422 cells harboring EZH2 Y641N mutant assessed as reduction in H3K27me3 level in tumor at 300 mg/kg, po bid measured 4 hrs post last dose on day 9 relative to control; type: functional; conditions: KARPAS-422, po
Outline: (§1)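 Mice bearing Karpas-422 (EZH2 Y641N) xenografts were dosed with crystalline suspension orally twice daily (7 h/17 h) or subcutaneously once daily. Tumors were collected on day 9, 4 h after the last dose, for H3K27me3 quantification.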

[15] = biological target: T2, Histone-lysine N-methyltransferase EZH2 (Homo sapiens, UniProt Q15910); assay: Inhibition of EZH2 in human KARPAS422 cells assessed as reduction in H3K27me3 level after 72 hrs by ELISA
Target sequence in this assay (Q15910 whole entry): as the sequence (Q15910 whole entry Y641N) above, with N641Y counted along it

[16] = system: Mus musculus; assay: Toxicity in mouse xenografted with human KARPAS422 cells harboring EZH2 Y641N mutant assessed as change in body weight at 100 to 300 mg/kg, po bid; type: organism-based; conditions: in vivo
[17] = system: Mus musculus; assay: In vivo inhibition of EZH2 in mouse xenografted with human KARPAS422 cells harboring EZH2 Y641N mutant assessed as reduction in H3K27me3 level in tumor at 100 mg/kg, sc qd measured 4 hrs post last dose on day 9 relative to control; type: functional; conditions: KARPAS-422, sc; outline: as §1
[18] = Intrinsic clearance in human liver microsomes assessed per mg protein at 1 uM preincubated for 10 mins followed by NADPH addition measured after 45 mins by LC-MS/MS analysis; type: ADME, microsome; conditions: liver microsomes, read-out: CLH
Outline: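 Test compound (1 μM) with pooled liver microsomes (0.8 mg/mL protein) in 100 mM potassium phosphate pH 7.4, 10 min preincubation, started with 2 mM NADPH, 45 min at 37 °C, in triplicate. Samples quenched with cold methanol containing buspirone internal standard, analysed by LC−MS/MS. CLint derived from t1/2 of parent loss (log-linear slope).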

[19] = Clearance in mouse hepatocytes assessed per million cells; type: ADME, cell-based, Hepatocyte; conditions: read-out: CLH
[20] = system: Mus musculus; assay: In vivo inhibition of EZH2 in mouse xenografted with human KARPAS422 cells harboring EZH2 Y641N mutant assessed as reduction in H3K27me3 level in tumor at 100 mg/kg, po bid measured 4 hrs post last dose on day 9 relative to control; type: functional; conditions: KARPAS-422, po; outline: as §1
[21] = biological target: T2, Histone-lysine N-methyltransferase EZH2; assay: Binding affinity to EZH2 (unknown origin)
Target sequence in this assay (Q15910 whole entry): as the sequence (Q15910 whole entry Y641N) above, with N641Y counted along it

[22] = biological target: Cytochrome P450 2C9 (Homo sapiens, UniProt P11712); assay: Inhibition of CYP2C9 (unknown origin); type: ADME
Sequence of Cytochrome P450 2C9 (P11712 whole entry): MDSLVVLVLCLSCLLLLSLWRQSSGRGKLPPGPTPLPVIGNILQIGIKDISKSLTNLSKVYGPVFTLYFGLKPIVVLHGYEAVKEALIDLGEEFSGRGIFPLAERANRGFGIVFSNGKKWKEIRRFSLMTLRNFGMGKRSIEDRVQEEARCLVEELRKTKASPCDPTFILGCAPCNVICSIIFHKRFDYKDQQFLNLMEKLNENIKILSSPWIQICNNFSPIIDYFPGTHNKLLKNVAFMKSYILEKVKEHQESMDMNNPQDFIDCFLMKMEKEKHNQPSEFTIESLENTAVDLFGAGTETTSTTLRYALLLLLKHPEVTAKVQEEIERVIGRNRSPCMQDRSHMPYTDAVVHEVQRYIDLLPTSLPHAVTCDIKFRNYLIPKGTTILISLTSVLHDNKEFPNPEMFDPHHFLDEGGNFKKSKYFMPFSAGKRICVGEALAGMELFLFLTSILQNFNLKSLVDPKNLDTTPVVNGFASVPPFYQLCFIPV

[23] = biological target: T2, Histone-lysine N-methyltransferase EZH2
Target sequence in this assay (Q15910 whole entry, looked up): as the sequence (Q15910 whole entry Y641N) above, with N641Y counted along it

[24] = biological target: Histone-lysine N-methyltransferase EZH2 (Homo sapiens, UniProt Q15910, Y641N); assay: Inhibition of EZH2 Y641N mutant (unknown origin) using oligonucleosomes as substrate after 60 mins in presence of [3H]SAM by scintillation counting analysis
Sequence of Histone-lysine N-methyltransferase EZH2 (Homo sapiens, UniProt Q15910, Y641N) (Q15910 whole entry Y641N): as the sequence (Q15910 whole entry Y641N) above

[25] = system: KARPAS-422; assay: Antitumor activity against human KARPAS422 cells harboring EZH2 Y641N mutant xenografted in mouse assessed as decrease in tumor regression at 100 mg/kg, sc qd measured 40 days post treatment termination on day 31; type: functional, organism-based
[26] = biological target: Cytochrome P450 2C19 (Homo sapiens, UniProt P33261); assay: Inhibition of CYP2C19 (unknown origin); type: ADME
Sequence of Cytochrome P450 2C19 (P33261 whole entry): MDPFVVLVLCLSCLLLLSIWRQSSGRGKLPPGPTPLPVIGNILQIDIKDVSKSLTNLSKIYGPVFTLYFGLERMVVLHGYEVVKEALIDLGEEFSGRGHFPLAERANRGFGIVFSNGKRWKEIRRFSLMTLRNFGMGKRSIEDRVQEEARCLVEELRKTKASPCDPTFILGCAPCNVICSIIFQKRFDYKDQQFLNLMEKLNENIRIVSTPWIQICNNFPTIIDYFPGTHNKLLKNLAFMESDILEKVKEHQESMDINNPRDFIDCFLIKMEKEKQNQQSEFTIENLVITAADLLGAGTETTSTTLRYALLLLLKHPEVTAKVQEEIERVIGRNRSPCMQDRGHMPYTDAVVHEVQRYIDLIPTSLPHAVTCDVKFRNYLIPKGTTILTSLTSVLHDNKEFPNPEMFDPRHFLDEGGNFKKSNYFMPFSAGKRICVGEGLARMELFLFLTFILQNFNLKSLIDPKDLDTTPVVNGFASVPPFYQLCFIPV

- clearance [2]: 70 mL/min/kg
- IC50 [6]: 0.006 µM
- IC90 [6]: 0.06 µM
- IC50 [7]: > 30 µM
- T1/2 [9]: 6 h
- solubility kinetic [11]: 538 µM (≈ 251 µg/mL)
- logD [12]: 1.9
- solubility thermodynamic [13]: 315 µg/mL (≈ 674 µM)
- IC50 [15]: 0.004 µM
- microsomal CLint at 1 µM [18]: 39 µL/min/mg
- hepatocyte CLint [19]: 60.1 µL/min/1e6 cells
- Ki [21]: < 0.0001 µM
- IC50 [22]: > 30 µM
- T1/2 [23]: 22 h
- Ki [24]: < 0.0001 µM
- IC50 [26]: > 30 µM
Compound: COc1cc(C)[nH]c(=O)c1CN1CCc2c(Cl)cc([C@H](OC)C3COC3)c(Cl)c2C1=O [MEVROMETOSTAT]
- IC50 [1]: > 100 µM
- Time [3]: 24 h
- Activity [4]: Active
- Time [5]: 7 to 24 h
- TGI [8]: Active
- Activity [10]: Non-Toxic
- inhibition in vivo at 300 mg/kg [14]: 47.9%
- Activity [16]: Non-Toxic
- inhibition in vivo at 100 mg/kg [17]: 13.8%
- inhibition in vivo at 100 mg/kg [20]: 45.4%
- Activity [25]: Active
